# Screens: PubChem, several laboratories
# Most compounds without a hit are left out; they make up all but 2% or so of the library.
# H9c2 TAG inh – inhibitors of triacylglycerol accumulation, primary screen, cell-based, uHTS, fluorescence, H9c2 | actives 0.66% (n = 230,000) | H9c2 cells, Nile Red lipid (TAG) fluorescence; cells loaded with 200 µM oleic acid | AID 651582, 2012 | inhibition, % at 12.5 µM;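 active = pattern-corrected inhibition of lipid staining of at least 50% with the nuclear-stain viability signal not falling by more than 50%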;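 also: 0% = DMSO wells and 100% = triacsin C control wells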
# Hep lipid drop – inhibitors of hepatocyte lipid droplet formation, primary screen, imaging, high-throughput imaging, BODIPY stain; AML12 mouse hepatocytes, oleate lipid droplets; inhibition, % at 6.5 µM; AID 1656, 2009; actives 0.4% (n = 240,000);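 active = lipid droplet intensity inhibited by at least 50%, with more than 500 cells counted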
#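 Assay system: AML12 mouse liver cells | Compound: 6.5 µM single-point dosing | Schedule: Overnight exposure | Technique: Fluorescence imaging, 20x objective, two fields per well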
# Arr AP2 block – inhibitors of beta-arrestin/AP2 binding, primary screen, biochemical, GPCR trafficking, flow cytometry. FITC-arrestin peptide / GST-AP2 beads; AP2 beta2 appendage carries R879A mutation. inhibition, % at 10 µM. AID 504490, 2011. actives 0.31% (n = 340,000). beta-arrestin 1 C-terminal peptide binding to AP2 beta2-adaptin appendage (human);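 active = inhibition above a set limit, near 3 SD of compounds lacking own fluorescence, cut at about 54% in these data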;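 also: plate controls were DMSO wells for no effect and 5 µM unlabelled arrestin peptide for full effect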
#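 System: GST-AP2 R879A glutathione beads. Medium: PBS with 0.05% Tween 20 and 0.1% BSA. Also added: FITC-arrestin peptide, 50 nM. Incubation: 12 min plus 1 h, RT. Measured by: high-throughput flow cytometry of beads, ex 488, em 535 nm. Evaluation: percent drop in bead-associated FITC signal.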
# NTR1 ag – agonists of human NTR1, primary screen, imaging, U2OS cells, beta-arrestin-GFP, high content. NTR1-U2OS beta-arrestin-GFP spot imaging, agonist mode. activation, % at 20 µM. actives 0.17% (n = 330,000). AID 493036, 2011;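 active = activation at or above 40% of the spot to cytoplasm intensity ratio, with at least 20 cells analyzed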;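 also: 0% = DMSO without peptide and 100% = 100 nM NTR1 peptide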
# GRK2 aptamer HTS – compounds blocking aptamer binding on GRK2 – biochemical, human GRK2, bead flow cytometry, HTS, primary screen; Beta-adrenergic receptor kinase 1 (Homo sapiens), P25098; FAM-aptamer displacement from GRK2; inhibition of aptamer binding, % at 10 µM; actives 0.59% (n = 330,000); AID 488847, 2010;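 active = inhibition of aptamer binding above 40%, roughly 3 SD of noise, on plates passing a quality check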;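 also: median bead fluorescence of bound FAM aptamer so fluorescent compounds give negative values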
# Target sequence (P25098 whole entry, looked up): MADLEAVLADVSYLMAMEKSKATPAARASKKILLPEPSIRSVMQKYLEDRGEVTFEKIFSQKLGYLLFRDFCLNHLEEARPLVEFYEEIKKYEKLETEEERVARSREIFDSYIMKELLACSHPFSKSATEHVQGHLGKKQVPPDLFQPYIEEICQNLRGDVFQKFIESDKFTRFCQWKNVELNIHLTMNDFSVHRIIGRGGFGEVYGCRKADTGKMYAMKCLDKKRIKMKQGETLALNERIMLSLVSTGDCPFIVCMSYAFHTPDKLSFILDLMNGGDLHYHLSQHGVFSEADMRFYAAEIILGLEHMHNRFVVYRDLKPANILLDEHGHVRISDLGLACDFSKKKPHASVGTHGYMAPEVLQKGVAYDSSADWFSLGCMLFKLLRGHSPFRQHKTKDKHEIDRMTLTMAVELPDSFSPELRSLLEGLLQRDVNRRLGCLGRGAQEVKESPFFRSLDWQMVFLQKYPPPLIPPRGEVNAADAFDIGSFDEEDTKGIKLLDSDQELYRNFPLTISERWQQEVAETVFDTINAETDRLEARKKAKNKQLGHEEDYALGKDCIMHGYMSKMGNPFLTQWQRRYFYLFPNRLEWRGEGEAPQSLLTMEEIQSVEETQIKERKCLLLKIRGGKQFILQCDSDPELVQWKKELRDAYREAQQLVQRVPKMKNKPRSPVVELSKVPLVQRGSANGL
# Beta2AR agonist – beta2AR agonists driving receptor internalization, primary screen, cell-based, FAP fluorogen, flow cytometry | Am2.2-beta2AR cells | AID 504454, 2011 | actives 0.43% (n = 340,000) | response, % (test concentration not listed);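 active = response above a set limit, near 3 SD of response in nonfluorescent compounds, cut at about 42% in these data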
# GRK2 inh confirm – GRK2 aptamer-displacing inhibitors, retest, confirmation, biochemical, cherry pick 1, bead flow cytometry; aptamer displacement, % at 10 µM; bead-bound GRK2, FAM-aptamer displacement; actives 4% (n = 2,000); AID 504451, 2011; shares compounds with GRK2 aptamer HTS;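 active = aptamer displacement above 40%, near three times the noise of non-fluorescent compounds, on plates passing quality checks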;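 also: negative values mostly reflect intrinsic compound fluorescence rather than true enhancement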
# Aptamer quench – fluorescent aptamer quenching in GRK2 counter-screen dose response; 110 tested, under 10 active; Fluorescent RNA aptamer beads, flow cytometry; stronger effect = higher value; shares compounds with GRK2 aptamer HTS; fluorescence change (kMESF span), kMESF (test concentration not listed);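 active = compounds whose bead fluorescence drops by more than 37 kMESF across the dose range, marking them as dye quenchers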
# FAM quench CP1 – aptamer fluorescence quenching in GRK2 counter-screen. shares compounds with GRK2 aptamer HTS. Carboxyfluorescein RNA aptamer on beads, flow cytometry quenching; stronger effect = lower value. fluorescence response (% of DMSO), % at 10 µM. 2,000 tested, under 10 active. AID 504580;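 active = compounds that quench the bead-bound fluorescent RNA probe, cutting fluorescence to under half of the solvent control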;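 also: counterscreen run without GRK2 so only probe quenching by compound is measured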
# GRK2 CP2 – GRK2 aptamer-displacing inhibitors, hit retest, confirmation, biochemical, cherry pick 2, bead flow cytometry | shares compounds with GRK2 aptamer HTS | inhibition of aptamer binding, % at 10 µM | bead-bound GRK2, FAM-aptamer displacement | 360 tested, under 10 active;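 active = inhibition of aptamer binding above 40%, about triple the noise seen with nonglowing compounds, on plates passing quality control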;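 also: negative values mostly come from compounds that fluoresce themselves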
# Aptamer quench3 – fluorescence quenching of FAM-labeled RNA aptamer, dose response, artefact control for GRK2 aptamer inhibitor project, biochemical, flow cytometry, cherry pick 2; shares compounds with GRK2 aptamer HTS; Streptavidin beads; 25 tested, under 10 active; AID 504819, 2011; change in fluorescence (kMESF span), kMESF (concentration not given with the values);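 active = compounds quenching the bead-bound labeled aptamer, with fluorescence dropping by more than 37 kMESF over the dose range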
# FAM quench CP2 – counter-screen for GRK2 binding hits: quenchers of fluorescent RNA aptamer. carboxyfluorescein RNA aptamer beads, flow cytometry quenching; stronger effect = lower value. 360 tested, under 10 active. fluorescence response vs DMSO, % at 10 µM. shares compounds with GRK2 aptamer HTS;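 active = response vs DMSO under 50%, meaning signal dropped by over half, treated as fluorescence quencher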;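 also: labelled aptamer on streptavidin beads without GRK2 as a quench counter-screen; 100% = bead fluorescence of DMSO wells and lower means quenching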
# FAM quench DR – quenchers of FAM-labeled RNA aptamer fluorescence, dose response, artefact control for GRK2 aptamer binding project, biochemical, powder set 1, flow cytometry | shares compounds with GRK2 aptamer HTS | Bead-bound FAM RNA aptamer fluorescence quenching; stronger effect = lower value | fluorescence ratio to DMSO, % at 11.1 µM | 35 tested, under 10 active | AID 588496, 2011;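 active = compounds that dim the fluorescent label, raw bead signal shifting by over 33 units between lowest and highest dose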
# * = called active by the depositor; nt = no result given.
SMILES,H9c2 TAG inh,Hep lipid drop,Arr AP2 block,NTR1 ag,GRK2 aptamer HTS,Beta2AR agonist,GRK2 inh confirm,FAM quench CP1,others
Cc1ccc(NC(=O)CN(C)CC(=O)N(C)Cc2ccccc2)cc1,-16.6,nt,-0.5,2.8,0.0,-1.2,nt,nt,
Cc1ccc(NC(=O)CCCOc2ccccc2)cc1S(=O)(=O)N1CCOCC1,-21.7,nt,-2.2,0.3,75.0*,-9.8,2.1,99.4,
C#CCOCCOCCOCCNc1nc(N2CCOCC2)nc(N2CCN(C(=O)CCCCCCCCCCNC(=O)[C@H](CO)n3cc(CCCSC)nn3)CC2)n1,3.3,nt,5.0,0.2,50.0*,-2.3,-4.8,99.2,
CCCCN(C(=O)c1cccc(-n2cccc2)c1)c1c(N)n(Cc2ccccc2)c(=O)[nH]c1=O,-2.0,nt,9.2,0.9,46.0*,3.0,9.8,97.1,
O=C(O)CC(c1ccccc1)c1ccc2c(c1)OCO2 (configuration not stated),0.7,nt,nt,nt,nt,nt,nt,nt,
O=C1/C(=C/c2cccnc2)Oc2cc(OS(=O)(=O)c3ccc(Cl)cc3)ccc21,nt,-24.5,-10.3,19.6,1.0,13.8,nt,nt,
Cn1c(=O)c(C(=O)NNC(=O)c2cccc(Cl)c2)c(O)c2ccccc21,nt,11.7,28.4,4.6,90.0*,76.8*,65.4*,141.5,Aptamer quench=-35.4
CCOc1ccc(CN(C)C(=O)c2cc(S(=O)(=O)N3CCCC3)ccc2C)cc1,-10.9,nt,-4.1,-0.2,3.0,2.3,nt,nt,
COc1ccccc1CNC(=O)CN1C(=O)NC2(CCCCCCC2)C1=O,-8.4,nt,-13.3,0.9,2.0,-6.6,nt,nt,
CC(=O)c1cccc(Nc2ccc(-c3ccccc3F)nn2)c1,-7.3,-8.7,-18.8,5.0,1.0,8.6,0.1,102.1,
NC(=O)c1ccc(NC(=O)COC(=O)c2cc3c(s2)CCC3)cc1,1.1,nt,26.8,1.3,52.0*,-2.0,24.6,100.7,
Nc1ccc2oc(-c3ccc4nc[nH]c4c3)nc2c1,33.4,0.1,17.6,-2.0,0.0,13.0,nt,nt,
O=C(NCc1ccccn1)C1CCCN(Cc2cnn(-c3ccccc3)c2-n2cccc2)C1 (configuration not stated),-6.8,nt,-6.3,-0.5,0.0,-7.0,0.7,101.9,
CCN(CC)S(=O)(=O)c1ccc(N2CCOCC2)c(NC(=O)COc2ccccc2C)c1,-0.4,nt,-3.3,-0.1,74.0*,-5.2,-1.1,99.6,
COc1ccc([N+](=O)[O-])cc1NC(=O)CCS(=O)(=O)c1ccc(Br)cc1,nt,-10.3,8.5,2.5,54.0*,-7.0,33.3,101.9,Aptamer quench=-7.6;Aptamer quench3=1.9;FAM quench DR=97.0
Cc1ccc(Sc2cnccc2C#N)cc1,nt,2.4,13.2,0.2,0.0,-2.1,nt,nt,
COc1ccc(NC(=O)C(=O)N2N=C3CCCCC3C2(O)C(F)(F)F)cc1 (configuration not stated),8.3,-0.7,-10.8,0.2,41.0*,-0.2,nt,nt,GRK2 CP2=8.9;FAM quench CP2=109.0
CN(C)S(=O)(=O)c1ccc(N2CCCC2)c(C(=O)NNC(=O)c2ccc(Br)cc2)c1,-18.1,nt,20.5,1.1,1.0,-7.8,nt,nt,
O=C(Nc1ccc(C(=O)NCc2ccc(F)cc2)cc1)C1=CSCCO1,nt,-10.9,35.7,-2.0,3.0,-9.5,nt,nt,
CCCCCC(=O)N1CC2(CC(c3cccc(NC(=O)[C@@H]4CCC(=O)N4)c3)=NO2)C[C@@H]1C(N)=O (some centres not stated),5.6,nt,-2.0,-4.3,0.0,-2.6,nt,nt,GRK2 CP2=-13.1;FAM quench CP2=100.0
COc1ccc(C(=O)CC(=O)c2ccc(C(C)(C)C)cc2)cc1,10.1,nt,-3.7,nt,nt,3.1,nt,nt,
CC(C)(C)NC(=O)C(c1ccc(F)cc1)N(Cc1ccco1)C(=O)CCC(=O)Nc1nccs1 (configuration not stated),nt,-1.1,22.8,-0.1,3.0,9.8,nt,nt,
O=C(COc1ccccc1)Nc1cccc(-c2ccc(N3CCOCC3)nn2)c1,2.3,nt,27.4,0.1,0.0,-1.6,0.9,93.7,
CCOC(=O)c1ccc(NS(=O)(=O)c2ccc3c(c2)n(C)c(=O)n3C)cc1,nt,nt,-17.0,0.2,0.0,-14.9,nt,nt,
O/C(=C\Sc1nnc(Cc2ccccc2)o1)c1ccc(F)cc1,nt,-9.7,8.5,-1.3,49.0*,14.6,nt,94.1,
CC(C)CC(=O)Nc1ccccc1N1CCN(c2ccc(F)cc2)CC1,0.5,-19.6,1.8,1.0,2.0,-0.8,nt,nt,
CN(CCc1cnn(C)c1)C(=O)C1CCC(=O)N(CC2CCCCC2)C1 (configuration not stated),nt,-2.1,28.8,0.0,1.0,-7.7,nt,nt,
Cc1c(NC(=O)Nc2ccccc2[N+](=O)[O-])c(=O)n(-c2ccccc2)n1C,nt,4.0,2.8,0.2,13.0,3.7,1.2,101.2,
COc1cccc(NC(=O)C2(C)CCN2C(=O)Cc2cccc3ccccc23)c1 (configuration not stated),24.1,nt,nt,nt,nt,nt,nt,nt,
Nc1c2c(nc3sc4c(c13)CCCC4)CCCCCC2,1.1,-3.3,14.5,2.8,83.0*,6.0,-4.4,92.1,
